Results reported in publication PMC8994735 (Targeted Oncology, 2021).
Where two headings read alike, the source gives them in different places.

System: East Asian patients with advanced nonhematologic malignancies
Type: in vivo, human
How it was run: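 AEs were graded by NCI CTCAE v4.03 in all patients receiving ≥ 1 oral dose, given once daily or once weekly in 28-day cycles for up to 12 months. Follow-up lasted 30 days after the last dose. Entry required ECOG 0–1, fasting glucose ≤ 130 mg/dL and triglycerides ≤ 300 mg/dL. Summaries were descriptive.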

[1] = QW dose escalation 20 mg (n = 3)
[2] = QW dose escalation 30 mg (n = 3)

CC(C)n1nc(-c2ccc3oc(N)nc3c2)c2c(N)ncnc21 [sapanisertib]
Treatment-related AE hyperglycemia (QW arm): 50%
Treatment-related AE nausea (QW arm): 100%
AEs resulting in discontinuation [1]: 0 n (%)
AEs resulting in dose interruption [1]: 2 (67) n (%)
AEs resulting in dose reduction [1]: 0 n (%)
Any AE [1]: 3 (100) n (%)
Any grade ≥ 3 AE [1]: 3 (100) n (%)
On-study deaths [1]: 0 n (%)
SAEs [1]: 2 (67) n (%)
Treatment-related AE [1]: 3 (100) n (%)
Treatment-related SAEs [1]: 1 (33) n (%)
Treatment-related grade ≥ 3 AE [1]: 1 (33) n (%)
AEs resulting in discontinuation [2]: 1 (33) n (%)
AEs resulting in dose interruption [2]: 1 (33) n (%)
AEs resulting in dose reduction [2]: 0 n (%)
Any AE [2]: 3 (100) n (%)
Any grade ≥ 3 AE [2]: 1 (33) n (%)
On-study deaths [2]: 0 n (%)
SAEs [2]: 1 (33) n (%)
Treatment-related AE [2]: 3 (100) n (%)
Treatment-related SAEs [2]: 0 n (%)
Treatment-related grade ≥ 3 AE [2]: 0 n (%)
AE by preferred term: Abdominal pain (QW dosing n = 6): 1 (17) n (%)
AE by preferred term: Alanine aminotransferase increased (QW dosing n = 6): 3 (50) n (%)
AE by preferred term: Anemia (QW dosing n = 6): 1 (17) n (%)
AE by preferred term: Aspartate aminotransferase increased (QW dosing n = 6): 3 (50) n (%)
AE by preferred term: Blood alkaline phosphatase increased (QW dosing n = 6): 4 (67) n (%)
AE by preferred term: Blood bilirubin increased (QW dosing n = 6): 2 (33) n (%)
AE by preferred term: Decreased appetite (QW dosing n = 6): 3 (50) n (%)
AE by preferred term: Diarrhea (QW dosing n = 6): 1 (17) n (%)
AE by preferred term: Erythema (QW dosing n = 6): 1 (17) n (%)
AE by preferred term: Fatigue (QW dosing n = 6): 2 (33) n (%)
AE by preferred term: Gamma-glutamyltransferase increased (QW dosing n = 6): 2 (33) n (%)
AE by preferred term: Headache (QW dosing n = 6): 1 (17) n (%)
AE by preferred term: Hiccups (QW dosing n = 6): 2 (33) n (%)
AE by preferred term: Hyperglycemia (QW dosing n = 6): 4 (67) n (%)
AE by preferred term: Hypokalemia (QW dosing n = 6): 1 (17) n (%)
AE by preferred term: Lymphocyte count decreased (QW dosing n = 6): 1 (17) n (%)
AE by preferred term: Nausea (QW dosing n = 6): 6 (100) n (%)
AE by preferred term: Platelet count decreased (QW dosing n = 6): 1 (17) n (%)
AE by preferred term: Pyrexia (QW dosing n = 6): 1 (17) n (%)
AE by preferred term: Stomatitis (QW dosing n = 6): 2 (33) n (%)
AE by preferred term: Vomiting (QW dosing n = 6): 3 (50) n (%)
AE by preferred term: Weight decreased (QW dosing n = 6): 3 (50) n (%)
Grade ≥ 3 AE: Alanine aminotransferase increased (QW dosing n = 6): 1 (17) n (%)
Grade ≥ 3 AE: Aspartate aminotransferase increased (QW dosing n = 6): 1 (17) n (%)
Grade ≥ 3 AE: Cholangitis acute (QW dosing n = 6): 1 (17) n (%)
Grade ≥ 3 AE: Enteritis (QW dosing n = 6): 1 (17) n (%)
Grade ≥ 3 AE: Gamma-glutamyltransferase increased (QW dosing n = 6): 2 (33) n (%)
Grade ≥ 3 AE: Hyperglycemia (QW dosing n = 6): 1 (17) n (%)
Grade ≥ 3 AE: Lymphocyte count decreased (QW dosing n = 6): 1 (17) n (%)
Grade ≥ 3 AE: Malignant neoplasm progression (QW dosing n = 6): 1 (17) n (%)
Patients with ≥ 1 grade 3 or higher AE (QW dosing n = 6): 4 (67) n (%)
AEs resulting in discontinuation (QW total (n = 6)): 1 (17) n (%)
AEs resulting in dose interruption (QW total (n = 6)): 3 (50) n (%)
AEs resulting in dose reduction (QW total (n = 6)): 0 n (%)
Any AE (QW total (n = 6)): 6 (100) n (%)
Any grade ≥ 3 AE (QW total (n = 6)): 4 (67) n (%)
On-study deaths (QW total (n = 6)): 0 n (%)
SAEs (QW total (n = 6)): 3 (50) n (%)
Treatment-related AE (QW total (n = 6)): 6 (100) n (%)
Treatment-related SAEs (QW total (n = 6)): 1 (17) n (%)
Treatment-related grade ≥ 3 AE (QW total (n = 6)): 1 (17) n (%)
AE by preferred term: Abdominal pain (Total n = 28): 4 (14) n (%)
AE by preferred term: Alanine aminotransferase increased (Total n = 28): 7 (25) n (%)
AE by preferred term: Anemia (Total n = 28): 6 (21) n (%)
AE by preferred term: Aspartate aminotransferase increased (Total n = 28): 9 (32) n (%)
AE by preferred term: Blood alkaline phosphatase increased (Total n = 28): 4 (14) n (%)
AE by preferred term: Blood bilirubin increased (Total n = 28): 2 (7) n (%)
AE by preferred term: Constipation (Total n = 28): 4 (14) n (%)
AE by preferred term: Decreased appetite (Total n = 28): 14 (50) n (%)
AE by preferred term: Diarrhea (Total n = 28): 3 (11) n (%)
AE by preferred term: Erythema (Total n = 28): 3 (11) n (%)
AE by preferred term: Erythema multiforme (Total n = 28): 2 (7) n (%)
AE by preferred term: Fatigue (Total n = 28): 9 (32) n (%)
AE by preferred term: Gamma-glutamyltransferase increased (Total n = 28): 4 (14) n (%)
AE by preferred term: Gastrointestinal inflammation (Total n = 28): 2 (7) n (%)
AE by preferred term: Headache (Total n = 28): 3 (11) n (%)
AE by preferred term: Hiccups (Total n = 28): 2 (7) n (%)
AE by preferred term: Hyperglycemia (Total n = 28): 13 (46) n (%)
AE by preferred term: Hypokalemia (Total n = 28): 4 (14) n (%)
AE by preferred term: Lymphocyte count decreased (Total n = 28): 5 (18) n (%)
AE by preferred term: Nausea (Total n = 28): 17 (61) n (%)
AE by preferred term: Neutrophil count decreased (Total n = 28): 2 (7) n (%)
AE by preferred term: Platelet count decreased (Total n = 28): 7 (25) n (%)
AE by preferred term: Pruritus (Total n = 28): 2 (7) n (%)
AE by preferred term: Pyrexia (Total n = 28): 5 (18) n (%)
AE by preferred term: Rash erythematous (Total n = 28): 2 (7) n (%)
AE by preferred term: Rash maculo-papular (Total n = 28): 5 (18) n (%)
AE by preferred term: Rash pustular (Total n = 28): 2 (7) n (%)
AE by preferred term: Stomatitis (Total n = 28): 16 (57) n (%)
AE by preferred term: Urticaria (Total n = 28): 3 (11) n (%)
AE by preferred term: Vomiting (Total n = 28): 8 (29) n (%)
AE by preferred term: Weight decreased (Total n = 28): 10 (36) n (%)
AE by preferred term: White blood cell count decreased (Total n = 28): 4 (14) n (%)
Grade ≥ 3 AE: Acute myocardial infarction (Total n = 28): 1 (4) n (%)
Grade ≥ 3 AE: Alanine aminotransferase increased (Total n = 28): 1 (4) n (%)
Grade ≥ 3 AE: Aspartate aminotransferase increased (Total n = 28): 2 (7) n (%)
Grade ≥ 3 AE: Blood creatine phosphokinase increased (Total n = 28): 1 (4) n (%)
Grade ≥ 3 AE: Cholangitis acute (Total n = 28): 1 (4) n (%)
Grade ≥ 3 AE: Decreased appetite (Total n = 28): 1 (4) n (%)
Grade ≥ 3 AE: Diarrhea (Total n = 28): 1 (4) n (%)
Grade ≥ 3 AE: Enteritis (Total n = 28): 1 (4) n (%)
Grade ≥ 3 AE: Gamma-glutamyltransferase increased (Total n = 28): 3 (11) n (%)
Grade ≥ 3 AE: Gastrointestinal inflammation (Total n = 28): 1 (4) n (%)
Grade ≥ 3 AE: Genital herpes (Total n = 28): 1 (4) n (%)
Grade ≥ 3 AE: Gingivitis (Total n = 28): 1 (4) n (%)
Grade ≥ 3 AE: Hyperglycemia (Total n = 28): 1 (4) n (%)
Grade ≥ 3 AE: Jaundice cholestatic (Total n = 28): 1 (4) n (%)
Grade ≥ 3 AE: Lymphocyte count decreased (Total n = 28): 3 (11) n (%)
Grade ≥ 3 AE: Malignant neoplasm progression (Total n = 28): 1 (4) n (%)
Grade ≥ 3 AE: Nausea (Total n = 28): 2 (7) n (%)
Grade ≥ 3 AE: Neutrophil count decreased (Total n = 28): 1 (4) n (%)
Grade ≥ 3 AE: Platelet count decreased (Total n = 28): 1 (4) n (%)
Grade ≥ 3 AE: Post herpetic neuralgia (Total n = 28): 1 (4) n (%)
Grade ≥ 3 AE: Pruritus (Total n = 28): 1 (4) n (%)
Grade ≥ 3 AE: Rash maculo-papular (Total n = 28): 2 (7) n (%)
Grade ≥ 3 AE: Rash pustular (Total n = 28): 1 (4) n (%)
Grade ≥ 3 AE: Renal impairment (Total n = 28): 1 (4) n (%)
Grade ≥ 3 AE: Sepsis (Total n = 28): 1 (4) n (%)
Grade ≥ 3 AE: Stomatitis (Total n = 28): 2 (7) n (%)
Grade ≥ 3 AE: Urticaria (Total n = 28): 1 (4) n (%)
Grade ≥ 3 AE: White blood cell count decreased (Total n = 28): 1 (4) n (%)
Patients with ≥ 1 grade 3 or higher AE (Total n = 28): 18 (64) n (%)
Patients reporting at least one AE (across all doses): 100%
Discontinued treatment due to AEs (both arms): Four
On-study deaths (whole study): no on-study deaths
